Assay results: ChEMBL document CHEMBL1146122, “Neuropeptide Y (NPY) Y4 receptor selective agonists based on NPY(32-36): development of an anorectic Y4 receptor selective agonist with picomolar affinity” (J Med Chem, 2006)
Positions of bridges follow the written chain, without caps; N, C: chain ends. Non-standard residues stand in square brackets, D forms with d. Residues, ends and D or L forms follow the SMILES beside them. Chains are numbered I, II in the order given. Nva = CCC[C@H](N)C(=O)O

How the values were obtained:
[1] = molecular target: T1, Neuropeptide Y receptor type 2 (Homo sapiens, UniProt P49146); experiment: Displacement of […] from human NPY2 receptor expressed in CHO cells; type: cell-based
T1 sequence (P49146 whole entry): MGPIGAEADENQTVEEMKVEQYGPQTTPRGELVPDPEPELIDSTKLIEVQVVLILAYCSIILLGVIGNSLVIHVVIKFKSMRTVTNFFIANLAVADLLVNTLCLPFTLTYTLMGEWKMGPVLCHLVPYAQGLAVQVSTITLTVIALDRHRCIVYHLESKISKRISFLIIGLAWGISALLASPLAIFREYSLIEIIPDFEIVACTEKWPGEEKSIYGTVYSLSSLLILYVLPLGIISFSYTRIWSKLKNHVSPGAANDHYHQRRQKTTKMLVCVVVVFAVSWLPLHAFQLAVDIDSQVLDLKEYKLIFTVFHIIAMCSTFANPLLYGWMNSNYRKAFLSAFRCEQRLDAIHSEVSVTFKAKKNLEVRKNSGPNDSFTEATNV
Procedure, shortened: (§1)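 Competition binding on membranes (5-10 µg protein) from CHO cells stably expressing human Y1, Y2 or rat-human hybrid Y5 receptors. Radioligand 0.2 nM 125I-PYY, incubated with a range of peptide concentrations in 50 mM HEPES pH 7.3, 0.1% BSA, 2.5 mM CaCl2 and 1 mM MgCl2 for 90 min at room temperature. Bound ligand separated on PEI-treated glass fibre filters, washed with PBS and γ-counted. 1 µM NPY defined nonspecific binding. Duplicate points, three experiments, nonlinear regression.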

[2] = molecular target: T2, Neuropeptide Y receptor type 1 (Homo sapiens, UniProt P25929); experiment: Displacement of […] from human NPY1 receptor expressed in CHO cells; type: cell-based; procedure, shortened: as §1
T2 sequence (P25929 whole entry): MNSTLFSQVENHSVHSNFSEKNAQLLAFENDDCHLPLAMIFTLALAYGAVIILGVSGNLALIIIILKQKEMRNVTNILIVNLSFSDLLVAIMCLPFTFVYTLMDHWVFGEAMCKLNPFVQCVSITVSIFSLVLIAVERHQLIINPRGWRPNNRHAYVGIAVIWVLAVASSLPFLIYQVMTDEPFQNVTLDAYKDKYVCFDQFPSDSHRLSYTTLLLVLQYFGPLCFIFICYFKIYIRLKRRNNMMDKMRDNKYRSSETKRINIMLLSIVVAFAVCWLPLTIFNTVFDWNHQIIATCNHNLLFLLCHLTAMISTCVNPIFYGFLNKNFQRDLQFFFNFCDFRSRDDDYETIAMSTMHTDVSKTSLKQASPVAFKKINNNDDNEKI

[3] = molecular target: T3, Neuropeptide Y receptor type 4 (Homo sapiens, UniProt P50391); experiment: Displacement of [125I]hPP from human NPY4 receptor expressed in CHO cells; type: cell-based
T3 sequence (P50391 whole entry): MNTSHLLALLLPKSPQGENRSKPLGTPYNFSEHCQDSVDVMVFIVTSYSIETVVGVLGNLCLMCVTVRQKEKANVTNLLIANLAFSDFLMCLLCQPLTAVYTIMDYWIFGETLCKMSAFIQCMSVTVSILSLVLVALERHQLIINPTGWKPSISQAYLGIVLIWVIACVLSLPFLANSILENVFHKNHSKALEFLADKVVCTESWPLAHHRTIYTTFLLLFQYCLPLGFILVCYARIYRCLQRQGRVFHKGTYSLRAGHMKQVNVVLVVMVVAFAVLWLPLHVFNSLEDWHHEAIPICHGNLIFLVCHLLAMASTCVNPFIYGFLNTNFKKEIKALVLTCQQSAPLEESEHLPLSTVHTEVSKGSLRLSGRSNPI
Procedure, shortened: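 Y4 binding used membranes from CHO cells stably expressing cloned human Y4, with 125I-PP as radioligand. Competing peptides were tested over a range of concentrations in 50 mM HEPES pH 7.3, 0.1% BSA, 2.5 mM CaCl2 and 1 mM MgCl2 for 90 min at room temperature. Separation was by filtration and γ-counting. Nonspecific binding was taken with 1 µM PP. Duplicate points, three experiments, nonlinear regression.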

[4] = Displacement of […] from rat-human hybrid NPY5 receptor expressed in CHO cells; type: cell-based; procedure, shortened: as §1
[5] = molecular target: T2, Neuropeptide Y receptor type 1; experiment: Agonist activity at human NPY1 receptor in CHO cells by inhibition of forskolin-stimulated cAMP synthesis; type: functional, cell-based
[6] = molecular target: T3, Neuropeptide Y receptor type 4; experiment: Agonist activity at human NPY4 receptor in CHO cells by inhibition of forskolin-stimulated cAMP synthesis
Homo sapiens [7] = organism: Homo sapiens; experiment: Selectivity for human NPY4 over NPY2 receptor
Homo sapiens [8] = organism: Homo sapiens; experiment: Selectivity for human NPY4 over NPY1 receptor
[9] = Selectivity for human NPY4 over rat-human hybrid NPY5 receptor
[10] = molecular target: T4, Neuropeptide Y receptor type 1 (Homo sapiens) (UniProt P25929); experiment: Antagonist activity against human NPY1 receptor in CHO cells by inhibition of forskolin-stimulated cAMP synthesis; type: functional, cell-based
T4 sequence (whole entry): T2 sequence (P25929 whole entry)

| Structure (SMILES) | Ki [1] [nM] | Ki [2] [nM] | Ki [3] [nM] | Ki [4] [nM] | EC50 [5] [nM] | EC50 [6] [nM] | Selectivity ratio (Homo sapiens [7]) | Selectivity ratio (Homo sapiens [8]) | Selectivity ratio [9] | Kb [10] [nM] |
| --- | --- | --- | --- | --- | --- | --- | --- | --- | --- | --- |
| CC(C)C[C@H](NC(=O)[C@H](CCCN=C(N)N)NC(=O)[C@H](Cc1ccc(O)cc1)NC(=O)[C@@H](N)CCCC[C@H](N)C(=O)N[C@@H](Cc1ccc(O)cc1)C(=O)N[C@@H](CCCN=C(N)N)C(=O)N[C@@H](CC(C)C)C(=O)N[C@@H](CCCN=C(N)N)C(=O)N[C@@H](Cc1ccc(O)cc1)C(N)=O)C(=O)N[C@@H](CCCN=C(N)N)C(=O)N[C@@H](Cc1ccc(O)cc1)C(N)=O | 890 | 7.5 | 0.05 | > 1000 | 240 | 14.8 | – | – | – | – |
| CCC[C@H](NC(=O)[C@H](CCCN=C(N)N)NC(=O)[C@H](Cc1c[nH]c2ccccc12)NC(=O)[C@@H](N)CC[C@H](N)C(=O)N[C@@H](Cc1c[nH]c2ccccc12)C(=O)N[C@@H](CCCN=C(N)N)C(=O)N[C@@H](CCC)C(=O)N[C@@H](CCCN=C(N)N)C(=O)N[C@@H](Cc1ccc(O)cc1)C(N)=O)C(=O)N[C@@H](CCCN=C(N)N)C(=O)N[C@@H](Cc1ccc(O)cc1)C(N)=O | 360 | 140 | 4.2 | 330 | – | 460 | 85 | 34 | 78 | – |
| CCC[C@H](NC(=O)[C@H](CCCN=C(N)N)NC(=O)[C@H](Cc1c[nH]c2ccccc12)NC(=O)[C@H](Cc1ccc(O)cc1)NC(=O)[C@H](CCCN=C(N)N)NC(=O)[C@H](CCC)NC(=O)[C@H](CCCN=C(N)N)NC(=O)[C@@H](N)Cc1c[nH]c2ccccc12)C(=O)N[C@@H](CCCN=C(N)N)C(=O)N[C@@H](Cc1ccc(O)cc1)C(N)=O (H-WR[Nva]RYWR[Nva]RY-NH2) | 1050 | 220 | 5.3 | 250 | – | 290 | 200 | 50 | 50 | 320 |
| CCC[C@H](NC(=O)[C@H](CCCN=C(N)N)NC(=O)[C@H](Cc1c[nH]c2ccccc12)NC(=O)[C@@H](N)CSSC[C@H](N)C(=O)N[C@@H](Cc1c[nH]c2ccccc12)C(=O)N[C@@H](CCCN=C(N)N)C(=O)N[C@@H](CCC)C(=O)N[C@@H](CCCN=C(N)N)C(=O)N[C@@H](Cc1ccc(O)cc1)C(N)=O)C(=O)N[C@@H](CCCN=C(N)N)C(=O)N[C@@H](Cc1ccc(O)cc1)C(N)=O (I: H-CWR[Nva]RY-NH2 / II: H-CWR[Nva]RY-NH2; disulfide I:1-II:1) | – | – | – | 770 | – | – | 110 | 10 | 30 | 1730 |
| CCC[C@H](NC(=O)[C@H](CCCNC(=N)N)NC(=O)[C@H](Cc1c[nH]c2ccccc12)NC(=O)[C@@H](N)CSSC[C@H](N)C(=O)N[C@@H](Cc1c[nH]c2ccccc12)C(=O)N[C@@H](CCCNC(=N)N)C(=O)N[C@@H](CCC)C(=O)N[C@@H](CCCNC(=N)N)C(=O)N[C@@H](Cc1ccc(O)cc1)C(N)=O)C(=O)N[C@@H](CCCNC(=N)N)C(=O)N[C@@H](Cc1ccc(O)cc1)C(N)=O (I: H-CWR[Nva]RY-NH2 / II: H-CWR[Nva]RY-NH2; disulfide I:1-II:1) | > 3000 | 340 | 30 | – | – | 570 | – | – | – | – |
| CCC[C@H](NC(=O)[C@H](CCCN=C(N)N)NC(=O)[C@H](Cc1c[nH]c2ccccc12)NC(=O)[C@@H](N)CCC[C@H](N)C(=O)N[C@@H](Cc1c[nH]c2ccccc12)C(=O)N[C@@H](CCCN=C(N)N)C(=O)N[C@@H](CCC)C(=O)N[C@@H](CCCN=C(N)N)C(=O)N[C@@H](Cc1ccc(O)cc1)C(N)=O)C(=O)N[C@@H](CCCN=C(N)N)C(=O)N[C@@H](Cc1ccc(O)cc1)C(N)=O (stereo in doubt; 2A) [listing 1 of 2 here] | 310 | 120 | 4.3 | 2160 | – | 200 | – | – | – | – |
| CCC[C@H](NC(=O)[C@H](CCCN=C(N)N)NC(=O)[C@H](Cc1c[nH]c2ccccc12)NC(=O)[C@@H](N)CCC[C@H](N)C(=O)N[C@@H](Cc1c[nH]c2ccccc12)C(=O)N[C@@H](CCCN=C(N)N)C(=O)N[C@@H](CCC)C(=O)N[C@@H](CCCN=C(N)N)C(=O)N[C@@H](Cc1ccc(O)cc1)C(N)=O)C(=O)N[C@@H](CCCN=C(N)N)C(=O)N[C@@H](Cc1ccc(O)cc1)C(N)=O (stereo in doubt; 2A) [listing 2 of 2 here] | – | – | – | – | – | – | 70 | 30 | 500 | – |
| CCC[C@H](NC(=O)[C@H](CCCN=C(N)N)NC(=O)[C@H](Cc1c[nH]c2ccccc12)NC(=O)[C@@H](N)CCC[C@H](N)C(=O)N[C@@H](Cc1c[nH]c2ccccc12)C(=O)N[C@@H](CCCN=C(N)N)C(=O)N[C@@H](CCC)C(=O)N[C@@H](CCCN=C(N)N)C(=O)N[C@@H](Cc1ccc(O)cc1)C(N)=O)C(=O)N[C@@H](CCCN=C(N)N)C(=O)N[C@@H](Cc1ccc(O)cc1)C(N)=O (stereo in doubt; 2B) [listing 1 of 2 here] | 260 | 140 | 4.1 | 2280 | – | 220 | – | – | – | – |
| CCC[C@H](NC(=O)[C@H](CCCN=C(N)N)NC(=O)[C@H](Cc1c[nH]c2ccccc12)NC(=O)[C@@H](N)CCC[C@H](N)C(=O)N[C@@H](Cc1c[nH]c2ccccc12)C(=O)N[C@@H](CCCN=C(N)N)C(=O)N[C@@H](CCC)C(=O)N[C@@H](CCCN=C(N)N)C(=O)N[C@@H](Cc1ccc(O)cc1)C(N)=O)C(=O)N[C@@H](CCCN=C(N)N)C(=O)N[C@@H](Cc1ccc(O)cc1)C(N)=O (stereo in doubt; 2B) [listing 2 of 2 here] | – | – | – | – | – | – | 60 | 40 | 550 | – |
| CCC[C@H](NC(=O)[C@H](CCCN=C(N)N)NC(=O)[C@H](Cc1c[nH]c2ccccc12)NC(=O)[C@@H](N)CCCC[C@H](N)C(=O)N[C@@H](Cc1c[nH]c2ccccc12)C(=O)N[C@@H](CCCN=C(N)N)C(=O)N[C@@H](CCC)C(=O)N[C@@H](CCCN=C(N)N)C(=O)N[C@@H](Cc1ccc(O)cc1)C(N)=O)C(=O)N[C@@H](CCCN=C(N)N)C(=O)N[C@@H](Cc1ccc(O)cc1)C(N)=O (stereo in doubt; 4A) [listing 1 of 2 here] | 390 | 90 | 4.1 | 120 | – | 430 | – | – | – | – |
| CCC[C@H](NC(=O)[C@H](CCCN=C(N)N)NC(=O)[C@H](Cc1c[nH]c2ccccc12)NC(=O)[C@@H](N)CCCC[C@H](N)C(=O)N[C@@H](Cc1c[nH]c2ccccc12)C(=O)N[C@@H](CCCN=C(N)N)C(=O)N[C@@H](CCC)C(=O)N[C@@H](CCCN=C(N)N)C(=O)N[C@@H](Cc1ccc(O)cc1)C(N)=O)C(=O)N[C@@H](CCCN=C(N)N)C(=O)N[C@@H](Cc1ccc(O)cc1)C(N)=O (stereo in doubt; 4A) [listing 2 of 2 here] | – | – | – | – | – | – | 100 | 20 | 30 | – |
| CCC[C@H](NC(=O)[C@H](CCCN=C(N)N)NC(=O)[C@H](Cc1c[nH]c2ccccc12)NC(=O)[C@@H](N)CCCC[C@H](N)C(=O)N[C@@H](Cc1c[nH]c2ccccc12)C(=O)N[C@@H](CCCN=C(N)N)C(=O)N[C@@H](CCC)C(=O)N[C@@H](CCCN=C(N)N)C(=O)N[C@@H](Cc1ccc(O)cc1)C(N)=O)C(=O)N[C@@H](CCCN=C(N)N)C(=O)N[C@@H](Cc1ccc(O)cc1)C(N)=O (stereo in doubt; 4B) | – | – | – | – | – | – | 270 | 40 | 140 | – |
